In the library only some 4% were active in any assay of this set; here they are far more common.
KCNQ1 block: human KCNQ1 channel inhibition; P51787; CHO-K1 KCNQ1, FluxOR thallium flux fluorescence; hits give high values; B-score at 10 µM; 1.3% of 310,000 active; AID 2642;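 active means compounds whose thallium flux B-score, printed positive for inhibition, exceeds three library SD while starting fluorescence stays within three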;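 further: channel opened by potassium depolarization with thallium stimulus after 20 min compound exposure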
KCNK9 block: blocks the human KCNK9 two-pore domain potassium channel. Q9NPC2. HEK293 KCNK9, FluxOR thallium flux fluorescence; hits give low values. B-score at 10 µM. 1.2% of 310,000 active. AID 488922;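 active means ratio B-score over 3 SD below the library mean, with starting fluorescence within 5 SD of its mean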;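 further: negative B-score means less thallium flux so channel inhibition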
hERG rescue: compounds protecting human hERG from proarrhythmic drug block; activation (rescue from dofetilide block), less the hit threshold, % at 10 µM; 0.51% of 310,000 active; Q12809; CHO-hERG, FluxOR thallium flux, dofetilide IC70 present;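 active means activation above the mean of controls blocked by dofetilide plus 5 SD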;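 further: thallium influx through hERG after potassium depolarization seen as dye fluorescence rise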
PHOSPHO1 block: PHOSPHO1 (human) inhibition. Q8TCT1. 1.1% of 290,000 active. recombinant PHOSPHO1, absorbance phosphatase assay. inhibition, % at 13.3 µM; in the data active means inhibition above about 60%
Target sequence (Q8TCT1 whole entry, looked up): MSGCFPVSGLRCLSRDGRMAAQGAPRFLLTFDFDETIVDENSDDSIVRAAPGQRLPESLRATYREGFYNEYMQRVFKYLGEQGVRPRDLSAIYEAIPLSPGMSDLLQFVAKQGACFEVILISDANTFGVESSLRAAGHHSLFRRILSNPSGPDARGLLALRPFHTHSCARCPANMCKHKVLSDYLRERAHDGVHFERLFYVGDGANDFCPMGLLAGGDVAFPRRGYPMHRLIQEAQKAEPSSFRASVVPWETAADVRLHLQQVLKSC
KCNK3 block: human KCNK3 channel inhibition, primary screen; O14649; CHO-KCNK3 thallium flux, FluxOR fluorescence; hits give low values; B-score at 10 µM; 0.84% of 340,000 active; AID 602410;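 active means B-score under library mean minus 4 SD, starting fluorescence ratio at most library mean plus 5 SD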;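 further: more negative B-score means stronger inhibition of thallium flux through KCNK3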
Target sequence (O14649 whole entry, looked up): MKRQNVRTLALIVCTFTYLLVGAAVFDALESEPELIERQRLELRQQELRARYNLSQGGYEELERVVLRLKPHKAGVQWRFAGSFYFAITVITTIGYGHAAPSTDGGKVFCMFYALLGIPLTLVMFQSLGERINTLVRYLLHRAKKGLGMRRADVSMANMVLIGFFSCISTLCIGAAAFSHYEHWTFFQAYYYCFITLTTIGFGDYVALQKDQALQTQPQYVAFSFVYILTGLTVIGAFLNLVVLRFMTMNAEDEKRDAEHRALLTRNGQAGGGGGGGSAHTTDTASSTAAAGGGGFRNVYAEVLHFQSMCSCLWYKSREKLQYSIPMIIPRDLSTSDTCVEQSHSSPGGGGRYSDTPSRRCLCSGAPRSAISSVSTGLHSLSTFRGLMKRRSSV
KCNQ1 pot: human KCNQ1 channel potentiation or activation; CHO-K1 KCNQ1, thallium flux FluxOR fluorescence; hits give high values; B-score at 10 µM; 0.35% of 310,000 active; AID 2648;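 active means fluorescence ratio B-score, a plate-corrected score, at least three library SD, with initial intensity B-score within 5 SD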
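Medium – assay buffer, equal DMSO in all wells · Material – CHO-K1 cell line with stable KCNQ1 potassium channel expression · Signal – kinetic FluxOR thallium fluorescence, 10-s 1-Hz baseline, 110-s post-stimulus read · Compound – single concentration per compound, DMSO matched to controls · Schedule – 37 °C overnight plating, 90-min dark dye load, 20-min compound pretreatment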
KCNK9 block conf: confirmation of human KCNK9 potassium channel inhibitors | inhibition, % at 10 µM | shares compounds with KCNK9 block | AID 492992 | HEK293 KCNK9 cells, FluxOR thallium flux fluorescence | 43% of 4,900 active;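 active means thallium signal inhibited by more than 5 SD of the compound-free buffer control wells, on both duplicate plates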
Kir2-1 spec: tests whether KCNK9 modulators also affect mouse Kir2.1. 4% of 4,900 active. Kir2.1 cells, FluxOR thallium flux fluorescence. shares compounds with KCNK9 block. inhibition, % at 10 µM;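 active means thallium signal drop more than 5 SD beyond the mean of the no-compound control wells, seen in both duplicate plates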;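 further: signal is fluorescence rise after thallium addition divided by baseline fluorescence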
HEK293 Tl ctr: second check of KCNK9 modulator effects in non-induced HEK293 cells; 40% of 4,900 active; shares compounds with KCNK9 block; inhibition, % at 10 µM; FluxOR thallium flux;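 active means thallium signal drop beyond 5 SD of the untreated control mean, on both duplicate plates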
Each line names hits and unclear results; the compound was inactive in the other large screens (follow-up assays come after a bar, where shown).

CCc1ccccc1NC(=O)c1ccc(NCCc2ccccc2)c([N+](=O)[O-])c1	KCNK9 block -8.7 | KCNK9 block conf inactive | Kir2-1 spec inactive | HEK293 Tl ctr 30%
S=c1[nH]nc(-c2cccs2)n1/N=C/c1cn(-c2ccccc2)nc1-c1ccccc1	none | KCNK9 block conf inactive | Kir2-1 spec inactive | HEK293 Tl ctr inactive
S=C(NCc1ccc2[nH]c3c(c2c1)CCCC3)Nc1ccccc1Cl	none
CN1CCCC(OC(=O)c2ccc3c(c2)OCCO3)C1 (configuration not stated)	none
O=C(Nn1cnc2ccccc2c1=O)c1cccc(Cl)c1	none
FC(F)(F)c1ccccc1CN1CCCC(N2CCN(c3ccccc3)CC2)C1 (configuration not stated)	none | KCNK9 block conf inactive | Kir2-1 spec inactive | HEK293 Tl ctr inactive
Cc1nnc(NC(=O)C2CCCN(S(=O)(=O)Cc3ccccc3)C2)s1 (configuration not stated)	none
CCOC(=O)C1=C(CC)Nc2ccccc2N/C1=N\S(=O)(=O)c1ccc2ccccc2c1	none | KCNK9 block conf inactive | Kir2-1 spec inactive | HEK293 Tl ctr inactive
C/C(=N\Nc1nc2ccccc2[nH]1)c1ccc(C)o1	none
O=C(c1ccc2c(c1)OCO2)C1CCCN(C(=O)c2cnn(Cc3ccccc3)c2)C1 (configuration not stated)	none | KCNK9 block conf inactive | Kir2-1 spec inactive | HEK293 Tl ctr inactive
CC/C(C)=N/NS(=O)(=O)c1ccc(C)c([N+](=O)[O-])c1	none
COc1ccc(C(=O)C2CCCN(C(=O)c3ccnn3C)C2)c(C)c1 (configuration not stated)	none
O=C(OCc1ccc(Br)cc1)c1cccc(S(=O)(=O)N2CCCC2)c1	KCNK9 block -12 (no result: PHOSPHO1 block) | KCNK9 block conf inactive | Kir2-1 spec inactive | HEK293 Tl ctr 34%
CCOC(=O)c1cnc2c(ccc3ccccc32)c1N	none
Cc1cccc2sc(N(CCN(C)C)C(=O)c3cc(Cl)sc3Cl)nc12	none | KCNK9 block conf inactive | Kir2-1 spec inactive | HEK293 Tl ctr inactive
CCOC(=O)CC(NCc1ccc(OC)c(OCC)c1)c1ccc(C)cc1 (configuration not stated)	none | KCNK9 block conf inactive | Kir2-1 spec inactive | HEK293 Tl ctr inactive
CSc1ncccc1C(=O)N1CCCC(C(=O)c2ccc3ccccc3c2)C1 (configuration not stated)	none | KCNK9 block conf inactive | Kir2-1 spec inactive | HEK293 Tl ctr inactive
C=CCn1c(CNC(=O)c2cccs2)nnc1SCC(=O)c1ccc(Br)cc1	none
Cc1ccc(OCC(=O)Nc2cc(NC(=O)COc3ccc(C)c(C)c3)cc(C(=O)O)c2)cc1C	none | KCNK9 block conf inactive | Kir2-1 spec inactive | HEK293 Tl ctr inactive
CC1(NC(=O)CCNC(=O)c2ccc(C(C)(C)C)cc2)CCS(=O)(=O)C1 (configuration not stated)	none (no result: KCNQ1 block, KCNK9 block, hERG rescue, PHOSPHO1 block, KCNQ1 pot)
CCCc1cc(-c2nc(N)ncc2-c2csc(C)n2)c(O)cc1OC	none
COCC1CCCN(C(=O)c2cc(COc3ccc(C(C)=O)cc3)on2)C1 (configuration not stated)	none
CCOC(=O)N1CCN(C(=O)COc2ccc([N+](=O)[O-])cc2)CC1	none
CCOc1ccc(S(=O)(=O)N2CCCC(C(=O)N3CCN(CC)CC3)C2)cc1Cl (configuration not stated)	none
CCOc1ccc(CN(C)CC(=O)Nc2cc(C)c(C)cc2[N+](=O)[O-])cc1	none | KCNK9 block conf inactive | Kir2-1 spec inactive | HEK293 Tl ctr inactive
CCC(C)n1c(SCC(=O)NC(=O)Nc2ccc3c(c2)OCCO3)nc2ccccc2c1=O (configuration not stated)	KCNK9 block -15, KCNK3 block -8.7 | KCNK9 block conf 50% | Kir2-1 spec inactive | HEK293 Tl ctr 30%
COc1ccc(CNC(=O)COC(=O)c2cc3ccccc3cc2O)cc1OC	none (no result: KCNQ1 block, KCNK9 block, hERG rescue, PHOSPHO1 block, KCNQ1 pot)
CCOC(=O)[C@@H]1[C@H]2COc3cc(OC)ccc3[C@H]2N2C(=O)N(c3cccc(F)c3)C(=O)[C@@]12C	none (no result: KCNQ1 block, KCNK9 block, hERG rescue, PHOSPHO1 block, KCNQ1 pot)
O=c1sc(N2CCN(c3ccccc3F)CC2)nc2ccsc12	KCNK9 block -13 | KCNK9 block conf 36% | Kir2-1 spec inactive | HEK293 Tl ctr 40%
CCOC(=O)Cc1csc(NC(=O)c2cnc3sc(C)cn3c2=O)n1	none
S=C(Nc1cccc(Br)c1)c1ccccc1	none
CC(=O)N1CCN(c2ccc(NC(=O)c3ccc([N+](=O)[O-])cc3Cl)cc2)CC1	none
COc1ccccc1NC(=O)CN1CCC(C(=O)c2ccc(F)cc2)CC1	none
Cc1cccc(N2CCN(C(=O)CCC(=O)N3CC(C)Oc4ccccc43)CC2)c1C (configuration not stated)	none | KCNK9 block conf inactive | Kir2-1 spec inactive | HEK293 Tl ctr inactive
COc1ccc(-c2noc(CN3CCC(Cc4ccccc4)CC3)n2)cc1	none | KCNK9 block conf inactive | Kir2-1 spec inactive | HEK293 Tl ctr inactive
O=C(Nc1csnn1)c1csnn1	none
CC(C)CCNC(=O)C(C)N(C(=O)c1snc(C(N)=O)c1N)c1cnc2ccccc2c1 (configuration not stated)	none
Cc1ccc(Cl)cc1N(Cc1ccc(C(=O)NCc2cccnc2)cc1)S(=O)(=O)c1ccccc1	KCNK9 block -8.3 | KCNK9 block conf inactive | Kir2-1 spec inactive | HEK293 Tl ctr inactive
COc1cccc(C(=O)NC(=S)N2CCN(c3ccc(C(F)(F)F)cc3[N+](=O)[O-])CC2)c1	none
CCCc1nc(SCC(=O)N2CCc3ccccc3C2)c2ccccc2n1	none
C/C(=N\NC(=O)c1cc(-c2ccncc2)nc2ccccc12)c1ccc(OC(F)F)cc1	none
O=S1(=O)N(Cc2ccccc2F)CCCN1Cc1c(F)cccc1Cl	KCNK9 block -14.5 | KCNK9 block conf 67.5% | Kir2-1 spec inactive | HEK293 Tl ctr 34.0%
O=C1C(NS(=O)(=O)c2cccs2)=C(N2CCN(Cc3ccccc3)CC2)C(=O)c2ccccc21	none | KCNK9 block conf inactive | Kir2-1 spec inactive | HEK293 Tl ctr inactive
